From ChEMBL document CHEMBL1122685, “Identification of an acridine photoaffinity probe for trypanocidal action” (1984) come the findings set out here.

Common to all, as to assay type: functional
In experiment [1] the test system is Trypanosoma brucei. In words: Trypanocidal activity against Trypanosoma brucei, exposure of parasites to compound prior to injection into mice at 10 e-4 M concentration in presence of light. Further details: unit: days. Summed up:
(§1)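 DEAE-purified T. brucei EATRO 110 at 5×10^6/mL in TSG was mixed with drug at the final concentration by gentle rotation for 10 min. Samples were light-activated for 10 min under a 30W fluorescent lamp 4 cm above. 5×10^5 treated parasites in 0.1 mL were injected ip into Swiss mice, five per group. Survival was scored daily for 30 days and reported as mean days ±SD, with untreated controls.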

Experiment [2] concerns Trypanosoma brucei. The experiment in a line: Compound is evaluated for trypanocidal activity against Trypanosoma brucei, by exposing the parasites directly to compound prior to injection to mice at 10 e-7 M concentration in presence of light. On the set-up: unit: days. Summed up: as §1
In experiment [3] the test system is Trypanosoma brucei. In words: Trypanocidal activity against Trypanosoma brucei, exposure of parasites to compound prior to injection into mice at 10 e-6 M concentration in dark conditions. Summed up: (§2)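 T. brucei EATRO 110 was separated from blood on DEAE-cellulose and washed in Tris-saline-glucose (TSG). Parasites at 5×10^6/mL in TSG were gently rotated 10 min with drug at the final concentration, kept dark under a red safelight until injection. Swiss mice, five per group, received 5×10^5 parasites ip in 0.1 mL. Read-out was mean days survival ±SD over 30 days, against untreated-parasite controls.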

The test system of experiment [4] is Trypanosoma brucei. The experiment in a line: Compound is evaluated for trypanocidal activity against Trypanosoma brucei, by exposing the parasites directly to compound prior to injection to mice at 10 e-7 M concentration in dark conditions. On the set-up: unit: days. Summed up: as §2
For experiment [5], the system named is Trypanosoma brucei. In words: Trypanocidal activity against Trypanosoma brucei, exposur of parasites to compound prior to injection into mice at 10 e-6 M concentration in presence of light. On the set-up: unit: days. The method, boiled down:
as §1

Experiment [6] concerns Trypanosoma brucei. In words: Trypanocidal activity against Trypanosoma brucei, exposure of parasites to compound prior to injection into mice at 10 e-5 M concentration in presence of light. On the set-up: unit: days. The method, boiled down:
as §1

In experiment [7] the test system is Trypanosoma brucei. The experiment in a line: Trypanocidal activity against Trypanosoma brucei, exposure of parasites to compound prior to injection into mice at 10 e-4 M concentration in dark conditions. Summed up:
as §2

Experiment [8] concerns Trypanosoma brucei. In words: Compound is evaluated for trypanocidal activity against Trypanosoma brucei, by exposing the parasites directly to compound prior to injection to mice at 10 e-6 M concentration (pre) in presence of light. Summed up: (§3)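 Compound was irradiated 1 h before contact with T. brucei EATRO 110 (5×10^6/mL in TSG, final drug concentration). After 10 min gentle rotation, the mixture was irradiated again for 10 min under a 30W fluorescent lamp at 4 cm. 5×10^5 parasites in 0.1 mL were given ip to five Swiss mice per group. Read-out was mean days survival ±SD over 30 days, with untreated controls.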

Experiment [9] relates to Trypanosoma brucei. The experiment in a line: Trypanocidal activity against Trypanosoma brucei, exposure of parasites to compound prior to injection into mice at 10 e-5 M concentration in dark conditions. The method, boiled down: as §2
Experiment [10] has as its system Trypanosoma brucei. The experiment in a line: Compound is evaluated for trypanocidal activity against Trypanosoma brucei, by exposing the parasites directly to compound prior to injection to mice at 10 e-5 M concentration (pre) in presence of light. The method, boiled down: as §3

Structures are written as SMILES.

Turning to `[N-]=[N+]=Nc1ccc2nc3ccccc3c(N)c2c1`, the Activity with Trypanosoma brucei [1] came to 30; in the experiment on Trypanosoma brucei [2], 6; in the experiment on Trypanosoma brucei [3], 4.8; in the experiment with Trypanosoma brucei [4] it was 4.6; in the experiment on Trypanosoma brucei [5], 11.6; with Trypanosoma brucei [6], 30. The Activity in the experiment on Trypanosoma brucei [9] is reported as 5.4. Moreover, the “Mean survival time of infected mice (days)” value (“Mean survival time” for short) with Trypanosoma brucei [7] turned out to be 9.8. The “Mean survival of mice (days)” value with Trypanosoma brucei [8] is recorded as 4.6.

As to `Nc1c2ccccc2nc2cccc([N+](=O)[O-])c12`, the Activity with Trypanosoma brucei [1] is 30; with Trypanosoma brucei [3], 4.4; in the experiment on Trypanosoma brucei [5], 5.8; in the experiment on Trypanosoma brucei [6] it was 30; in the experiment on Trypanosoma brucei [9], 25.4. Moreover, the “Mean survival time” value with Trypanosoma brucei [7] came to 30.

Regarding `Nc1ccc2c(N)c3ccccc3nc2c1`, the Activity stood at 30 in the experiment on Trypanosoma brucei [1]; 15 with Trypanosoma brucei [2]; 5 with Trypanosoma brucei [3]; 5.2 with Trypanosoma brucei [4]; 17.4 in the experiment on Trypanosoma brucei [5]; 30 with Trypanosoma brucei [6]. This molecule came in with an Activity in the experiment on Trypanosoma brucei [9] of 8.1. For the same molecule, the “Mean survival time” value in the experiment with Trypanosoma brucei [7] was determined as 30. Besides, the “Mean survival of mice (days)” value in the experiment on Trypanosoma brucei [8] came to 27.8.

With `CN(C)CCCNc1c2ccccc2nc2cccc([N+](=O)[O-])c12` [NITRACRINE], the Activity was 30 in the experiment with Trypanosoma brucei [1]; 6.6 in the experiment on Trypanosoma brucei [2]; 5.7 in the experiment with Trypanosoma brucei [3]; 6 in the experiment on Trypanosoma brucei [4]; 22.9 in the experiment with Trypanosoma brucei [5]; 30 with Trypanosoma brucei [6]. In the experiment with Trypanosoma brucei [9], this molecule yielded an Activity of 5.7. Also, in the experiment on Trypanosoma brucei [7], the “Mean survival time” value is 30. For the same molecule, in the experiment with Trypanosoma brucei [8], the “Mean survival of mice (days)” value is listed as 10.4.

In the case of `Nc1ccc(Nc2c3ccccc3nc3ccccc23)cc1`, the Activity was 30 in the experiment with Trypanosoma brucei [1]; 5.4 in the experiment on Trypanosoma brucei [3]; 4.4 in the experiment with Trypanosoma brucei [5]; 6.4 with Trypanosoma brucei [6]; 5 with Trypanosoma brucei [9]. The “Mean survival time” value in the experiment on Trypanosoma brucei [7] turned out to be 30.

`[N-]=[N+]=Nc1ccc2cc3ccc(N=[N+]=[N-])cc3nc2c1`: the Activity in the experiment with Trypanosoma brucei [1] is listed as 5.5. Also, in the experiment with Trypanosoma brucei [7], the “Mean survival time” value came out at 6.

With `C[n+]1c2ccccc2cc2cc(N)ccc21.[Cl-]`, the Activity in the experiment with Trypanosoma brucei [1] came to 30; in the experiment on Trypanosoma brucei [3] it was 3.6; with Trypanosoma brucei [5], 6; in the experiment with Trypanosoma brucei [6], 6.8; with Trypanosoma brucei [9], 5.8. In the experiment on Trypanosoma brucei [7], the “Mean survival time” value worked out at 30.

For `C[n+]1c2cc(N=[N+]=[N-])ccc2cc2ccc(N=[N+]=[N-])cc21.[Cl-]`, the Activity is 30 in the experiment with Trypanosoma brucei [1]; 5.6 in the experiment on Trypanosoma brucei [2]; 5.8 in the experiment with Trypanosoma brucei [3]; 5.4 with Trypanosoma brucei [4]; 8.2 in the experiment with Trypanosoma brucei [5]; 26.6 in the experiment with Trypanosoma brucei [6]. In the experiment on Trypanosoma brucei [9], this molecule gave an Activity of 6. Also, the “Mean survival time” value in the experiment with Trypanosoma brucei [7] was 30. The “Mean survival of mice (days)” value with Trypanosoma brucei [8] is 5.4.

Take `C[n+]1c2ccccc2cc2c(N)cccc21.[Cl-]`: the Activity in the experiment on Trypanosoma brucei [1] turned out to be 30; with Trypanosoma brucei [3], 4; in the experiment with Trypanosoma brucei [5] it was 4.2; in the experiment with Trypanosoma brucei [6] it was 6.4; in the experiment with Trypanosoma brucei [9] it was 4.6. Also, in the experiment on Trypanosoma brucei [7], the “Mean survival time” value was determined as 30.

`C[n+]1c2ccccc2c(N)c2ccccc21.[Cl-]`: the Activity came to 30 with Trypanosoma brucei [1]; 4.2 with Trypanosoma brucei [3]; 5.8 with Trypanosoma brucei [5]; 21 in the experiment with Trypanosoma brucei [6]; 5.4 in the experiment with Trypanosoma brucei [9]. In addition, in the experiment on Trypanosoma brucei [7], the “Mean survival time” value worked out at 30. The “Mean survival of mice (days)” value in the experiment with Trypanosoma brucei [8] was 6.2.

Turning to `C[n+]1c2ccccc2c(N=[N+]=[N-])c2ccccc21.[Cl-]`, the Activity with Trypanosoma brucei [1] was 30; with Trypanosoma brucei [2], 6.2; with Trypanosoma brucei [3], 5; in the experiment with Trypanosoma brucei [4], 5.2; in the experiment on Trypanosoma brucei [5], 6.8; with Trypanosoma brucei [6], 20. Moreover, in the experiment with Trypanosoma brucei [9], the Activity is given as 3.6. For the same molecule, the “Mean survival time” value in the experiment on Trypanosoma brucei [7] is 30. Moreover, in the experiment with Trypanosoma brucei [8], the “Mean survival of mice (days)” value was 8.6.

In the case of `[N-]=[N+]=Nc1ccc2c(N)c3ccccc3nc2c1`, the Activity in the experiment on Trypanosoma brucei [1] was 26.8; in the experiment on Trypanosoma brucei [3], 5.8; in the experiment with Trypanosoma brucei [5], 7.6; in the experiment with Trypanosoma brucei [10] it was 5.2; with Trypanosoma brucei [6], 14.2; in the experiment on Trypanosoma brucei [9] it was 6.3. For the same molecule, in the experiment with Trypanosoma brucei [7], the “Mean survival time” value came to 25.3.

Take `[N-]=[N+]=Nc1ccc(Nc2c3ccccc3nc3ccccc23)cc1`: the Activity is recorded as 30 in the experiment on Trypanosoma brucei [1]; 4.4 in the experiment with Trypanosoma brucei [3]; 5.8 with Trypanosoma brucei [5]; 30 with Trypanosoma brucei [6]; 4 in the experiment on Trypanosoma brucei [9]. The “Mean survival time” value with Trypanosoma brucei [7] is recorded as 4.8.

On to `[N-]=[N+]=Nc1c2ccccc2nc2ccccc12`, for which the Activity is 30 in the experiment with Trypanosoma brucei [1]; 4 in the experiment with Trypanosoma brucei [2]; 5 in the experiment on Trypanosoma brucei [3]; 4.6 in the experiment on Trypanosoma brucei [4]; 30 in the experiment with Trypanosoma brucei [5]; 30 in the experiment on Trypanosoma brucei [6]. Also, in the experiment on Trypanosoma brucei [9], the Activity came out at 30. For the same molecule, the “Mean survival time” value in the experiment on Trypanosoma brucei [7] is reported as 30. Further, the “Mean survival of mice (days)” value in the experiment on Trypanosoma brucei [8] amounted to 4.2.

Take `C[n+]1c2ccccc2cc2cc(N=[N+]=[N-])ccc21.[Cl-]`: the Activity in the experiment on Trypanosoma brucei [1] turned out to be 30; with Trypanosoma brucei [2], 4.2; with Trypanosoma brucei [3] it was 4.4; in the experiment with Trypanosoma brucei [4] it was 4.8; with Trypanosoma brucei [5] it was 5.5; with Trypanosoma brucei [6], 13.9. The molecule also registered an Activity in the experiment with Trypanosoma brucei [9] of 14.5. Besides, the “Mean survival time” value in the experiment on Trypanosoma brucei [7] was 30. Moreover, in the experiment on Trypanosoma brucei [8], the “Mean survival of mice (days)” value turned out to be 4.8.

With `[N-]=[N+]=Nc1c2ccccc2nc2cccc([N+](=O)[O-])c12`, the Activity in the experiment on Trypanosoma brucei [1] is on record as 30; in the experiment with Trypanosoma brucei [2] it was 5; with Trypanosoma brucei [3], 4.2; in the experiment with Trypanosoma brucei [4], 5.4; with Trypanosoma brucei [5] it was 6; in the experiment with Trypanosoma brucei [6] it was 30. In the experiment on Trypanosoma brucei [9], this molecule displayed an Activity of 10. Moreover, the “Mean survival time” value with Trypanosoma brucei [7] turned out to be 30. The “Mean survival of mice (days)” value in the experiment with Trypanosoma brucei [8] is reported as 4.

Turning to `C[n+]1c2ccccc2cc2c(N=[N+]=[N-])cccc21.[Cl-]`, the Activity is 4.8 in the experiment on Trypanosoma brucei [1], 4.8 with Trypanosoma brucei [6] and 6.4 in the experiment with Trypanosoma brucei [9]. Moreover, the “Mean survival time” value in the experiment with Trypanosoma brucei [7] stood at 4.4.

On to `CC[n+]1c(-c2ccccc2)c2cc(N=[N+]=[N-])ccc2c2ccc(N)cc21.[Cl-]`, for which the Activity was 27.4 with Trypanosoma brucei [2], 4.6 in the experiment with Trypanosoma brucei [3], 4 in the experiment with Trypanosoma brucei [4] and 30 in the experiment on Trypanosoma brucei [5].
